Shown are actives, neighbours in structure and some others; about 1.5% of the full set was active somewhere.
EBI2 antag: EBI2 (human) antagonism; P32249; EBI2 beta-arrestin recruitment, luminescence, 7a,25-OHC stimulated; inhibition, % at 5 µM; actives 0.81% (n = 360,000); in the data active = inhibition above about 38%;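 also: enzyme fragment complementation signal reports receptor beta-arrestin coupling in cells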
APJ agonist: agonists of human APJ apelin receptor | P35414 | CHO-K1 APJ PathHunter beta-arrestin, luminescence; 0% DMSO wells, 100% apelin | activation, % at 20 µM | actives 0.11% (n = 330,000) | AID 2520;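 active = activation more than six SD over the plate average, tested at 20 µM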
Target sequence (P35414 whole entry, looked up): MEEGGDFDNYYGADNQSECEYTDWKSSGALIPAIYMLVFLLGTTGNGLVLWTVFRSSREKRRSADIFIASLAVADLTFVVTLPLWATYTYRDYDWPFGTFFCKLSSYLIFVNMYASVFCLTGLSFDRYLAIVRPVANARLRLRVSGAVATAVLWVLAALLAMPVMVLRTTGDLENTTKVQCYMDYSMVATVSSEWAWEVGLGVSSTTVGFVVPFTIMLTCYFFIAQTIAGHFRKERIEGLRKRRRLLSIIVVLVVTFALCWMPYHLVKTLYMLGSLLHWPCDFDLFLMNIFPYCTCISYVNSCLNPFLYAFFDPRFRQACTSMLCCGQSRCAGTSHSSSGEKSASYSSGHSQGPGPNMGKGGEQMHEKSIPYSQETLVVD
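Assay system: engineered CHO-K1 APJ arrestin reporter cells; Amount: 1000 CHO-K1 reporter cells seeded per well; Dosing: one dose, 20 µM compound, 1% DMSO; Times: compound stimulation 90 min at 25 °C, detection 60 min; Measured by: luminescent beta-gal fragment complementation, chemiluminescent substrate; Read-out: APJ–arrestin association signal; Controls: DMSO vs Apelin-13 10 nM.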
APJ antagonist: APJ receptor antagonism | inhibition, % at 20 µM | CHO-K1 APJ beta-arrestin complementation, luminescence | actives 0.32% (n = 330,000) | P35414;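 active = inhibition above about 40% at 20 µM, limit read from the data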;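 also: cells challenged with 10 nM apelin-13 agonist together with compound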
CXCR6 block: blocks human CXCR6 beta-arrestin recruitment; O00574; CHO-K1 PathHunter CXCR6 beta-arrestin, luminescence; inhibition, % at 20 µM; actives 0.36% (n = 360,000); in the data active = inhibition above about 34%, passing the limit was not always enough;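 also: antagonist mode with CXCL16 agonist at 10 nM final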
CCR6 antag: blocks CCL20-driven beta-arrestin recruitment at human CCR6. P51684. CHO-K1 CCR6 PathHunter beta-arrestin, luminescence, CCL20-stimulated. inhibition, % at 20 µM. actives 0.49% (n = 340,000);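 active = compounds whose inhibition of the agonist-driven luminescence signal at 20 µM reaches about 50%, limit read from the data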;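 also: cells stimulated with CCL20 at 14 nM final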
EBI2 antag conf: confirmation of human EBI2 receptor antagonists; AID 651997; shares compounds with EBI2 antag; actives 29% (n = 2,400); EBI2 beta-arrestin luminescence, 7a,25-OHC antagonism; inhibition, % at 5 µM;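 active = inhibition of at least 50%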
EBI2 ag: counter-screen for EBI2 antagonists: EBI2 agonist activity | shares compounds with EBI2 antag | EBI2-expressing cells, agonist mode, luminescence, 60 min; 0% vehicle, 100% 7α,25-dihydroxycholesterol control | activation, % at 5 µM | 2,400 tested, under 10 active;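 active = activation of at least 50%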
bGal counter: inhibits E. coli beta-galactosidase, counter-screen for EBI2 antagonists | shares compounds with EBI2 antag | purified beta-galactosidase, luminescent Galacton Star, 15 min | inhibition, % at 5 µM | actives 1% (n = 2,400) | AID 652176;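 active = replicate-average signal at least 3 plate SD below neutral wells, shown as high inhibition, flagging enzyme-inhibiting false positives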;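 also: higher means stronger loss of beta-gal luminescence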
Hits are given with their value.

Screening O=C(O)CCC(=O)Nc1ccc(-c2csc(Nc3cccc4ccccc34)n2)cc1 returned EBI2 antag inactive, APJ agonist inactive, APJ antagonist inactive, CXCR6 block inactive and CCR6 antag inactive.
For COc1ccc(C(=O)N2CCC(C(=O)c3ccc(F)cc3)CC2)cc1 the results were EBI2 antag 58.7, APJ agonist inactive, APJ antagonist inactive, CXCR6 block inactive, CCR6 antag inactive, EBI2 antag conf inactive, EBI2 ag inactive and bGal counter inactive.
`CCOc1ccccc1N(CC(=O)N1CCCC1)S(C)(=O)=O` gave EBI2 antag inactive, APJ agonist inactive, APJ antagonist inactive, CXCR6 block inactive and CCR6 antag inactive.
N#Cc1c(-c2ccccc2)c(-c2ccccc2)nn(CC(=O)NNC(=O)Nc2ccc(Cl)c(Cl)c2)c1=O was read as EBI2 antag 79.3, APJ agonist inactive, APJ antagonist inactive, CXCR6 block inactive, CCR6 antag inactive, EBI2 antag conf inactive, EBI2 ag inactive and bGal counter inactive.
Screening O=C(Nc1ccc(Cl)cc1)N1CCC(c2ccccc2)C1 (configuration not stated) returned EBI2 antag 87, APJ agonist inactive, APJ antagonist inactive, CXCR6 block inactive, CCR6 antag inactive, EBI2 antag conf 55, EBI2 ag inactive and bGal counter inactive.
For CCS(=O)(=O)N1Cc2ccccc2CC1C(=O)NCCc1c[nH]c2ccccc12 (configuration not stated) the results were EBI2 antag 44.4, APJ agonist inactive, APJ antagonist inactive, CXCR6 block inactive, CCR6 antag inactive, EBI2 antag conf inactive, EBI2 ag inactive and bGal counter inactive.
CC(=O)Nc1ccc(SCC(=O)NC(=O)c2ccc(S(=O)(=O)N(C)C)cc2)cc1 was read as EBI2 antag inactive, APJ agonist inactive, APJ antagonist inactive, CXCR6 block inactive and CCR6 antag inactive.
Screening Cc1cc(NCc2ccccn2)n2ncc(-c3ccc(Cl)cc3)c2n1 returned EBI2 antag inactive, APJ agonist inactive, APJ antagonist inactive, CXCR6 block inactive and CCR6 antag inactive.
Screening COc1ccc(/C=C(/CC(=O)NCc2ccc(Cl)cc2)c2nc3ccccc3s2)cc1 returned EBI2 antag 39, APJ agonist inactive, APJ antagonist inactive, CXCR6 block inactive, CCR6 antag inactive, EBI2 antag conf inactive, EBI2 ag inactive and bGal counter inactive.
O=C1c2ccccc2C(O)(c2ccccc2)N1C1CC1 (configuration not stated) was read as EBI2 antag inactive, APJ agonist inactive, APJ antagonist inactive, CXCR6 block inactive and CCR6 antag inactive.
For CCc1ccc(OCc2nnc(SCC(=O)NC3CCCCC3)o2)cc1 the results were EBI2 antag inactive, APJ agonist inactive, APJ antagonist inactive, CXCR6 block inactive and CCR6 antag inactive.
Screening CN(C)S(=O)(=O)c1ccc(C(=O)NCC(=O)N/N=C/c2ccccc2Cl)cc1 returned EBI2 antag 71.9, APJ agonist inactive, APJ antagonist inactive, CXCR6 block inactive, CCR6 antag inactive, EBI2 antag conf inactive, EBI2 ag inactive and bGal counter inactive.
O=C(Cn1cccc1C(=O)c1ccccc1)NCCCN1CCc2ccccc2C1 was read as EBI2 antag inactive, APJ agonist inactive, APJ antagonist inactive, CXCR6 block inactive and CCR6 antag inactive.
`COc1ccc(-c2cc(C3CCN(Cc4cccc(C(F)(F)F)c4)CC3)[nH]n2)cc1` gave EBI2 antag 54.8, APJ agonist inactive, APJ antagonist inactive, CXCR6 block inactive, CCR6 antag inactive, EBI2 antag conf inactive, EBI2 ag inactive and bGal counter inactive.
`CC[C@H]1c2[nH]c3ccccc3c2C[C@@H]2C(=O)N(c3ccc(F)cc3)C(=O)N21` gave EBI2 antag 49.4, APJ agonist inactive, APJ antagonist inactive, CXCR6 block inactive, CCR6 antag inactive, EBI2 antag conf inactive, EBI2 ag inactive and bGal counter inactive.
For O=C(Cn1nnc(-c2ccccc2)n1)N/N=C/c1cc([N+](=O)[O-])ccc1O the results were EBI2 antag 55, APJ agonist inactive, APJ antagonist inactive, CXCR6 block inactive, CCR6 antag inactive, EBI2 antag conf inactive, EBI2 ag inactive and bGal counter inactive.
